# Active and inactive are the calls of the source. The rule behind the calls is not given here.
# Columns and labels:
# [1] = biological target: T1, Stimulator of interferon genes protein (Mus musculus, UniProt Q3TBT3); test: Activation of STING in mouse RAW-Lucia ISG cells assessed as induction of type I IFNs stimulation by measuring induction of IRF pathway incubated for 48 hrs by luciferase reporter gene assay; type: cell-based
# T1 sequence (Q3TBT3 whole entry): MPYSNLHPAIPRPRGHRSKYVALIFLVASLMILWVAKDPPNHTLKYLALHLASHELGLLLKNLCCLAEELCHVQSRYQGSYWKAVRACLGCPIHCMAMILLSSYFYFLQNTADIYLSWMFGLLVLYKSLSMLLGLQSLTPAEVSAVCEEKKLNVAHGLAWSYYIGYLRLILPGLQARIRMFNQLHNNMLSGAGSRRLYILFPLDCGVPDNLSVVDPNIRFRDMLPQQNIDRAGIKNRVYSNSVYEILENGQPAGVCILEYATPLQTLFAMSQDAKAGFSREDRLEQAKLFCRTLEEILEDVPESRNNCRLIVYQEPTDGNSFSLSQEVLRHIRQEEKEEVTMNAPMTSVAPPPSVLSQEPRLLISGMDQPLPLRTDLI
# Summary of the method: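 Cells (~100,000/well) stimulated 48 h at 37 °C, 5% CO2, with saline vehicle or compound in saline at seven concentrations. Luciferase reporter read with Quanti-Luc. EC50 from log(agonist) dose-response fit; mean ± SD of three independent experiments.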
# RAW [2] = test: Induction of type I IFN production in mouse RAW-Lucia ISG-KO-STING cells at 0.08 to 60 ug/ml incubated for 48 hrs by luciferase reporter gene assay; type: functional, cell-based; details: dose 0.08-60 µg/ml
# [3] = Stability in presence of snake venom phosphodiesterase assessed as parent compound remaining level at 7 ug incubated for 2 hrs by HPLC analysis; type: ADME; details: in vitro, at 7 µg
# Summary of the method: (§1)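 7 µg of each CDN incubated at 37 °C in a water bath with 21 µL of enzyme solution (160 µg snake venom phosphodiesterase in PBS with 0.6 mM MgCl2), with water as the no-enzyme control. Aliquots were taken at time points from 0 to 2 h, heated at 100 °C for 2 min, frozen, then injected onto a C18 UHPLC column with UV detection to follow the parent compound.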
# [4] = biological target: T2, Stimulator of interferon genes protein (Homo sapiens, UniProt Q86WV6); test: Activation of STING in human blood assessed as induction of type I IFNs incubated for 18 to 20 hrs by QUANTI-Blue assay; type: tissue-based
# [5] = biological target: T3, Stimulator of interferon genes protein (Mus musculus) (UniProt Q3TBT3); test: Activation of STING in mouse RAW-Lucia ISG cells assessed as induction of type I IFNs stimulation by measuring induction of IRF pathway incubated for 48 hrs by luciferase reporter gene assay relative to 2',3'-cGAMP; type: cell-based; details: filed as activator
# T3 sequence (whole entry): T1 sequence (Q3TBT3 whole entry)
# Summary of the method: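 RAW-Lucia ISG cells (~100,000/well), 48 h at 37 °C, 5% CO2, compound in saline at seven concentrations, Quanti-Luc luciferase read-out. Emax taken as fitted top plateau, normalized to the 2',3'-cGAMP response in each assay; mean percentage ± SD of three independent experiments.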
# [6] = test system: snake venom phosphodiesterase; test: (§2) Stability in presence of snake venom phosphodiesterase assessed as parent compound degradation at 7 ug incubated for 2 hrs by HPLC analysis; type: ADME; details: snake venom phosphodiesterase, read-out: Drug degradation; summary of the method: as §1
# Nuclease P1 [7] = biological target: T4, Nuclease P1 (Penicillium citrinum, UniProt P24289); test: Stability in presence of nuclease P1 assessed as half life at 7 ug incubated for 2 hrs by HPLC analysis; type: ADME; details: nuclease P1 (isolated enzyme), dose 7 µg
# T4 sequence (P24289 whole entry): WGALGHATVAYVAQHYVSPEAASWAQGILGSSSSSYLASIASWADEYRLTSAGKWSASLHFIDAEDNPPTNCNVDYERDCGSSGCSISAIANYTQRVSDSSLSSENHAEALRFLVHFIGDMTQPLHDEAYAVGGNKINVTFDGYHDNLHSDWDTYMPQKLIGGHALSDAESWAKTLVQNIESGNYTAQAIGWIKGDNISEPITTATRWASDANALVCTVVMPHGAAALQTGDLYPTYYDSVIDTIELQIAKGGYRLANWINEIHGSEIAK
# Summary of the method: (§3)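 7 µg CDN incubated at 37 °C with 2.5 mU NP1 in 30 mM acetate buffer, 2 mM ZnCl2, pH 5.3 (water control). Aliquots taken from 0 to 2 h, heated 100 °C for 2 min, frozen, then analysed by reverse-phase UPLC with UV detection.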
# Nuclease P1 [8] = biological target: T4, Nuclease P1; test: Stability in presence of nuclease P1 assessed as parent compound remaining level at 7 ug incubated for 2 hrs by HPLC analysis; type: ADME; details: at 7 µg; for Stabilty: in vitro, 2 h; summary of the method: as §3
# [9] = biological target: T5, ENPP1 (ectonucleotide pyrophosphatase/phosphodiesterase family member 1) (Homo sapiens, UniProt P22413); test: Stability in presence of ENPP1 ( unknown origin) assessed as half life by HPLC analysis; details: ENPP1 (isolated enzyme, unknown origin)
# T5 sequence (P22413 whole entry): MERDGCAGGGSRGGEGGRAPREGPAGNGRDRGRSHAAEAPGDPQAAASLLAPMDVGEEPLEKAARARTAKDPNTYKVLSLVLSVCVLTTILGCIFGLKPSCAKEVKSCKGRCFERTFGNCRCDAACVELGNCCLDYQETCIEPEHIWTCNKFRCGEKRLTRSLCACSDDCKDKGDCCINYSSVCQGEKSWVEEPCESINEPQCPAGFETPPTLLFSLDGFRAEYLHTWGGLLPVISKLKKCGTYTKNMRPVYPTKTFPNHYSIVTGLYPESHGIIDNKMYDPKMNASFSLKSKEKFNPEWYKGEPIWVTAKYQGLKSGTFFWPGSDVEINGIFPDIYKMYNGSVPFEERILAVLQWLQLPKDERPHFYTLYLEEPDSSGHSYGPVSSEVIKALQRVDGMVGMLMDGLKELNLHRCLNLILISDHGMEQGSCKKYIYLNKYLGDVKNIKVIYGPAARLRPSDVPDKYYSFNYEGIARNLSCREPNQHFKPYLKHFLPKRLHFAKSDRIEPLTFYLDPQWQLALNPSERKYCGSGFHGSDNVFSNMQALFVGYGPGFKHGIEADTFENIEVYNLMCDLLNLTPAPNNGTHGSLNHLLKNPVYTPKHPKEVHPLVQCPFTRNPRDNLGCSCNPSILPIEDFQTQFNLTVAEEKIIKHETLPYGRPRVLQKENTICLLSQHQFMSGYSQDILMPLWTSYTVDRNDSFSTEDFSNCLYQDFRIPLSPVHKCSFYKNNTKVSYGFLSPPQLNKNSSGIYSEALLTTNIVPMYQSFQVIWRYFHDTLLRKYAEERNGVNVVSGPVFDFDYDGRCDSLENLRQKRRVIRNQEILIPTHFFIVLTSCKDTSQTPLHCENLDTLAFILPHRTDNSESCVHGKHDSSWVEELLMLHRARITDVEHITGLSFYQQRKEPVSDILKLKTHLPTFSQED
# RAW [10] = test: Induction of type I IFN production in mouse RAW-Lucia ISG-KO-STING cells at 0.08 to 100 ug/ml incubated for 48 hrs by luciferase reporter gene assay; type: functional, cell-based; details: dose 0.08-100 µg/ml
# [11] = as §2; type: ADME; details: in vivo, 2 h; summary of the method: as §1
# [12] = Stability in presence of snake venom phosphodiesterase assessed as parent compound remaining level at 7 ug incubated for >2 hrs by HPLC analysis; type: ADME; details: at 7 µg
# [13] = biological target: T2, Stimulator of interferon genes protein; test: Activation of STING in human blood assessed as increase in IL-1 production at 10 ug/ml incubated for 18 to 20 hrs by QUANTI-Blue assay; type: tissue-based; details: filed as activator, time 18-20 hrs
# Summary of the method: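 Whole blood from healthy donors, diluted 1:2 in RPMI with sodium pyruvate, incubated 18–20 h at 37 °C with CDN in saline. Supernatants assayed on HEK-Blue IL-1R reporter cells (~50,000/well, ~20 h, 37 °C), SEAP read with QUANTI-Blue. Fold induction over unstimulated; mean of fifteen donors over three experiments.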
# T2 sequence (Q86WV6 whole entry): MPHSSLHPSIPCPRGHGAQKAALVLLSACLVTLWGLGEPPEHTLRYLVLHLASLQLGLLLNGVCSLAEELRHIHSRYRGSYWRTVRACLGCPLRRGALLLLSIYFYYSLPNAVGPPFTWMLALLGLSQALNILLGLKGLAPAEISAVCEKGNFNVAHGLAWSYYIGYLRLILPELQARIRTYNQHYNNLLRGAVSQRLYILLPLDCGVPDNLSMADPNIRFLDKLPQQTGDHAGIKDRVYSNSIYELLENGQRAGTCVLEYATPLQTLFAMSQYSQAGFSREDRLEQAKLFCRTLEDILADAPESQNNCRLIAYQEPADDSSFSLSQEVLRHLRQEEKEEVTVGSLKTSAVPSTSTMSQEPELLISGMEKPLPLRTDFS
SMILES,EC50 [1],Activity (RAW [2]),Stabilty [3],EC50 [4],Emax [5],other results
Nc1ncnc2c1ncn2[C@H]1C[C@@H]2OP(=O)(O)OC[C@H]3O[C@@H](n4cnc5c(O)ncnc54)[C@H](F)[C@@H]3OP(=O)(O)OC[C@H]2O1,5 µM,inactive,Stable,2.8 µM,93%,
Nc1ncnc2c1ncn2[C@H]1C[C@@H]2OP(=O)(O)OC[C@H]3O[C@@H](n4cnc5c(O)ncnc54)C[C@@H]3OP(=O)(O)OC[C@H]2O1,11.6 µM,inactive,Stable,9.9 µM,91%,"metabolised at 2 h, 7 ug [6]: < 40%; half-life at 7 ug (Nuclease P1 [7]): 5.7 min"
Nc1ncnc2c1ncn2[C@@H]1O[C@@H]2COP(=O)(O)O[C@H]3[C@@H](O)[C@H](n4cnc5c(O)ncnc54)O[C@@H]3COP(=O)(O)O[C@@H]1[C@@H]2O,,inactive,,,85%,
Nc1ncnc2c1ncn2[C@@H]1O[C@@H]2COP(=O)(O)O[C@@H]3[C@H](O)[C@@H](COP(=O)(O)O[C@H]2[C@H]1O)O[C@H]3n1cnc2c(=O)[nH]cnc21,6.1 µM,inactive,,,85%,half-life at 7 ug (Nuclease P1 [7]): 7.1 min
Nc1ncnc2c1ncn2[C@@H]1O[C@@H]2COP(=O)(S)O[C@H]3[C@@H](O)[C@H](n4cnc5c(O)ncnc54)O[C@@H]3COP(=O)(S)O[C@H]2[C@H]1O (stereo partly specified),4 µM,inactive,Stable,10.6 µM,115%,Stabilty (Nuclease P1 [8]): Stable
Nc1nc2c(ncn2[C@@H]2O[C@@H]3COP(=O)(O)O[C@H]4[C@@H](O)[C@H](n5cnc6c(N)ncnc65)O[C@@H]4COP(=O)(O)O[C@@H]2C3)c(=O)[nH]1,,,,,,half-life [9]: 60 min
Nc1nc2c(ncn2[C@@H]2O[C@@H]3COP(=O)(O)O[C@H]4[C@@H](O)[C@H](n5cnc6c(N)ncnc65)O[C@@H]4COP(=O)(O)O[C@@H]2[C@@H]3O)c(=O)[nH]1,,inactive,Stable,,,"remaining at 2 h, 7 ug (Nuclease P1 [8]; nuclease P1 (isolated enzyme), time 2 hrs, read-out: Stabilty): 83%; half-life [9]: 60 min"
Nc1ncnc2c1ncn2[C@@H]1O[C@@H]2COP(=O)(O)O[C@H]3C[C@H](n4cnc5c(O)ncnc54)O[C@@H]3COP(=O)(O)O[C@H]2[C@H]1F,9.1 µM,inactive,,3.6 µM,99%,
Cc1ccc2c(=O)c3cccc(CC(=O)O)c3oc2c1C,,,,,,Activity (RAW [10]): inactive
Nc1ncnc2c1ncn2[C@@H]1O[C@@H]2COP(=O)(O)O[C@H]3[C@@H](O)[C@H](n4cnc5c(O)ncnc54)O[C@@H]3COP(=O)(O)O[C@H]2[C@H]1O,,inactive,,,107%,Stabilty [11]: Unstable; half-life at 7 ug (Nuclease P1 [7]): 23.1 min
Nc1ncnc2c1ncn2[C@H]1C[C@@H]2OP(=O)(S)OC[C@H]3O[C@@H](n4cnc5c(O)ncnc54)[C@H](F)[C@@H]3OP(=O)(S)OC[C@H]2O1 (stereo partly specified),2.2 µM,inactive,Stable,4.7 µM,83%,Stabilty [12]: Stable
Nc1ncnc2c1ncn2[C@@H]1O[C@@H]2COP(=O)(O)O[C@@H]3[C@H](O)[C@@H](COP(=O)(O)O[C@@H]1[C@@H]2O)O[C@H]3n1cnc2c(O)ncnc21,,inactive,,,95%,
Nc1ncnc2c1ncn2[C@@H]1O[C@@H]2COP(=O)(O)O[C@H]3[C@@H](F)[C@H](n4cnc5c(O)ncnc54)O[C@@H]3COP(=O)(O)O[C@H]2[C@H]1F,5.1 µM,inactive,Stable,0.7 µM,90%,Stabilty (Nuclease P1 [8]): Stable; Activity [13]: Active
Nc1ncnc2c1ncn2[C@@H]1O[C@@H]2COP(=O)(S)O[C@H]3[C@@H](F)[C@H](n4cnc5c(O)ncnc54)O[C@@H]3COP(=O)(S)O[C@H]2[C@H]1F (stereo partly specified),0.6 µM,inactive,Stable,0.4 µM,104%,Stabilty [12]: Stable; Stabilty (Nuclease P1 [8]): Stable; Activity [13]: Active
